The values below come from ChEMBL document CHEMBL3132758, “Synthesis, Activity and Structure-Activity Relationship of Noroviral Protease Inhibitors” (Medchemcomm, 2013).

Structures are written as SMILES. Active and inactive are the calls of the source. The rule behind the calls is not given here. Non-standard residues stand in square brackets, D forms with d. Residues, ends and D or L forms follow the SMILES beside them. *: point of attachment. Pyrrolidide = C1CCN(*)C1; Cbz = O=C(OCc1ccccc1)*; Dap = NC[C@H](N)C(=O)O

System in one assay: not listed separately
Description: Inhibition of Houston virus recombinant His6-tagged protease using EDANS-EPDFHLQGPEDLAK-Dabcyl as substrate preincubated for 45 mins followed by substrate addition measured every 1 min for 30 mins by FRET analysis. Also noted: species or system genotype 2. In short, it runs like this:
(§1)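 Protease purified on Ni-NTA, used at 0.5 μM final. Preincubated with inhibitor (0, 0.05, 0.2, 1, 5, 20, 100, 150 μM) in 50 mM NaH2PO4 pH 8, 50 mM NaCl, 5 mM TCEP, room temperature. Substrate added to 30 μM final. Fluorescence read at ex 360/em 460 nm at 37 °C. Ki derived from initial velocities by Morrison tight-binding fit.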
Take `CC(C)C[C@H](NC(=O)[C@H](C)NC(=O)OCc1ccccc1)C(=O)N[C@H](C=O)CCC(=O)N(C)C` (Cbz-Ala-Leu-Glu(NMe2)-aldehyde): the Ki was found to be 4.6 µM. In the case of `CC(C)C[C@H](NC(=O)[C@H](CCC(N)=O)NC(=O)OCc1ccccc1)C(=O)N[C@H](C=O)CCC(=O)N(C)C` (Cbz-Gln-Leu-Glu(NMe2)-aldehyde), the Ki turned out to be 4.3 µM. For `CC(C)C[C@H](NC(=O)OCc1ccccc1)C(=O)N[C@@H](Cc1ccccc1)C(=O)N[C@H](C=O)CCC(=O)N(C)C` (Cbz-Leu-Phe-Glu(NMe2)-aldehyde), the Ki was determined as 7.5 µM. With `CC(=O)NC[C@@H](C=O)NC(=O)[C@H](Cc1ccccc1)NC(=O)[C@H](CC(C)C)NC(=O)OCc1ccccc1` (Cbz-Leu-Phe-[Dap](Ac)-aldehyde), the Ki is 14 µM.

System in a further assay: not listed separately
Briefly: (§2) Inhibition of Norwalk virus recombinant His6-tagged protease using EDANS-EPDFHLQGPEDLAK-Dabcyl as substrate preincubated for 45 mins followed by substrate addition measured every 1 min for 30 mins by FRET analysis. In short, it runs like this:
as §1
Turning to `CC(=O)[C@H](CCC(=O)N(C)C)NC(=O)[C@H](Cc1ccccc1)NC(=O)[C@H](CC(C)C)NC(=O)OCc1ccccc1`, the Ki was 150 µM. In the case of `CC(C)C[C@H](NC(=O)OCc1ccccc1)C(=O)N[C@@H](Cc1ccccc1)C(=O)N[C@H](C=O)CCC(=O)NC1CC1`, the Ki was found to be 1.4 µM.

On to `CC(=O)N[C@@H](CC(C)C)C(=O)N[C@@H](Cc1ccccc1)C(=O)N[C@H](C=O)CCC(=O)N(C)C` (Ac-Leu-Phe-Glu(NMe2)-aldehyde), for which the Ki stood at 39 µM.

Consider `CC(C)C[C@H](NC(=O)[C@H](C)NC(=O)OCc1ccccc1)C(=O)N[C@H](C=O)CCC(=O)N(C)C` (Cbz-Ala-Leu-Glu(NMe2)-aldehyde), for which the inhibition constant Ki turned out to be 0.59 µM. Still for that read-out and setting: in the case of `CN(C)C(=O)CC[C@@H](C=O)NC(=O)[C@H](Cc1ccccc1)NC(=O)[C@H](CC(N)=O)NC(=O)OCc1ccccc1` (Cbz-Asn-Phe-Glu(NMe2)-aldehyde) it was 1.6 µM; in that of `CC(C)C[C@H](NC(=O)[C@H](CCC(N)=O)NC(=O)OCc1ccccc1)C(=O)N[C@H](C=O)CCC(=O)N(C)C` (Cbz-Gln-Leu-Glu(NMe2)-aldehyde), 0.31 µM. In the case of `CC(C)C[C@H](NC(=O)[C@H](Cc1c[nH]cn1)NC(=O)OCc1ccccc1)C(=O)N[C@H](C=O)CCC(=O)N(C)C` (Cbz-His-Leu-Glu(NMe2)-aldehyde), the Ki was 1.9 µM. Same read-out and setting: then `CNC(=O)CC[C@@H](C=O)NC(=O)[C@H](Cc1ccccc1)NC(=O)[C@H](CC(C)C)NC(=O)OCc1ccccc1` (Cbz-Leu-Phe-Glu(NHMe)-aldehyde), with 5.1 µM.

Turning to `CC(C)C[C@H](NC(=O)OCc1ccccc1)C(=O)N[C@@H](Cc1ccccc1)C(=O)N[C@H](C=O)CCC(=O)N(C)C` (Cbz-Leu-Phe-Glu(NMe2)-aldehyde), the Ki came to 0.12 µM. Regarding `CC(C)C[C@H](NC(=O)OCc1ccccc1)C(=O)N[C@@H](Cc1ccccc1)C(=O)N[C@H](C=O)CCC(=O)N1CCCC1` (Cbz-Leu-Phe-Glu(Pyrrolidide)-aldehyde), the Ki came out at 0.075 µM. Consider `CC(=O)NC[C@@H](C=O)NC(=O)[C@H](Cc1ccccc1)NC(=O)[C@H](CC(C)C)NC(=O)OCc1ccccc1` (Cbz-Leu-Phe-[Dap](Ac)-aldehyde), for which the Ki was 1.5 µM. In the case of `CC(C)C[C@H](NC(=O)OCc1ccccc1)C(=O)N1CCC[C@H]1C(=O)N[C@H](C=O)CCC(=O)N(C)C` (Cbz-Leu-Pro-Glu(NMe2)-aldehyde), the Ki came out at 46 µM. On the same count and under the same terms, then `CC(C)[C@H](NC(=O)OCc1ccccc1)C(=O)N1CCC[C@H]1C(=O)N[C@H](C=O)CCC(=O)N(C)C` (Cbz-Val-Pro-Glu(NMe2)-aldehyde), with 8.2 µM.

Another assay relates to Norwalk virus. Described as §2. In short, it runs like this: as §1
For `CCOC(=O)/C=C/[C@H](CCC(=O)N(C)C)NC(=O)[C@H](Cc1ccccc1)NC(=O)[C@H](CC(C)C)NC(=O)OCc1ccccc1`, the inhibition result was “inactive”. As to `CCOC(=O)/C=C/[C@H](CCC(N)=O)NC(=O)[C@H](Cc1ccccc1)NC(=O)[C@H](CC(C)C)NC(=O)OCc1ccccc1`, the inhibition result was “inactive”.

For the compound `CCOC(=O)/C=C/[C@H](CNC(C)=O)NC(=O)[C@H](Cc1ccccc1)NC(=O)[C@H](CC(C)C)NC(=O)OCc1ccccc1`, the inhibition result is “inactive”.

System in a further assay: not listed separately
Description: Selectivity ratio of Ki for Houston virus recombinant His6-tagged protease to Ki for Norwalk virus recombinant His6-tagged protease.
On to `CC(C)C[C@H](NC(=O)[C@H](C)NC(=O)OCc1ccccc1)C(=O)N[C@H](C=O)CCC(=O)N(C)C` (Cbz-Ala-Leu-Glu(NMe2)-aldehyde), for which the Ratio Ki worked out at 10. For the compound `CC(C)C[C@H](NC(=O)[C@H](CCC(N)=O)NC(=O)OCc1ccccc1)C(=O)N[C@H](C=O)CCC(=O)N(C)C` (Cbz-Gln-Leu-Glu(NMe2)-aldehyde), the Ratio Ki stood at 10. For `CC(C)C[C@H](NC(=O)OCc1ccccc1)C(=O)N[C@@H](Cc1ccccc1)C(=O)N[C@H](C=O)CCC(=O)N(C)C` (Cbz-Leu-Phe-Glu(NMe2)-aldehyde), the Ratio Ki was 60.

For `CC(=O)NC[C@@H](C=O)NC(=O)[C@H](Cc1ccccc1)NC(=O)[C@H](CC(C)C)NC(=O)OCc1ccccc1` (Cbz-Leu-Phe-[Dap](Ac)-aldehyde), the Ratio Ki came to 10.

By Ki is commonly meant a dissociation constant, usually derived from enzyme kinetics or from competition with a known ligand.
